# Published values gathered from unrelated publications.
# Each line is one published result; the experiments were not run side by side.
# Target: High affinity nerve growth factor receptor (NTRK1, Homo sapiens, UniProt P04629)
SMILES,assay,setting,quantity,value
O=C(NCc1ncc(C(F)(F)F)cc1Cl)c1ccc2c(c1)C1(CCS(=O)(=O)CC1)[C@@H](C1CC1)N2S(=O)(=O)c1ccc(F)cc1,"cell-free assay, competition with immobilised ligand",1 µM,remaining binding,75%
COc1cc(/C=C/C(=O)CC(=O)/C=C/c2ccc(O)c(OC)c2)ccc1O,"enzyme activity, inhibitor",1 µM,activity vs control,93%
CCC(=N\O)/C(C)=C/c1ccc(F)cc1,"cell-free assay, competition with immobilised ligand",1 µM,remaining binding,83%
O=C(Cc1ccc(C(F)(F)F)cc1)Nc1cccc(C(=O)Nc2ccc3[nH]ncc3c2)c1,"enzyme activity, inhibitor, FRET",1 µM,inhibition,46%
CCN(CC)CCNC(=O)c1c(C)[nH]c(/C=C2\C(=O)Nc3ccc(F)cc32)c1C,"enzyme activity, inhibitor",0.1 µM,remaining activity,19%
FC(F)c1nc2ccccc2n1-c1nc(N2CCOCC2)nc(N2CCOCC2)n1,"enzyme activity, inhibitor",10 µM,remaining activity,83%
CNC(=O)c1ccc(Nc2ncc(C(F)(F)F)c(NCc3nccnc3N(C)S(C)(=O)=O)n2)cc1,"binding, competition with immobilised ligand",1 µM,remaining binding,13%
FC(F)(F)Oc1cccc(-c2cnc3ccc(-c4ccncc4)nn23)c1,"enzyme activity, inhibitor, radiometric",5 µM,activity vs control,15%
C[C@@H]1CN(c2cc(-c3n[nH]c4ccc(OC5(C)CC5)cc34)ncn2)C[C@H](C)O1,"cell-free assay, competition with immobilised ligand",0.1 µM,remaining binding,73%
O=C(Nc1ccc(Br)cc1)Nc1cccc(C(=O)Nc2ccc3[nH]ncc3c2)c1,"enzyme activity, inhibitor, FRET",1 µM,inhibition,50.5%
Cc1sc(C(=O)NC2COC2)cc1-n1cc(NC(=O)Nc2c(F)cccc2Cl)cn1,"enzyme activity, inhibitor",10 µM,remaining activity,81%
CCCOc1ccc([C@H]2[C@H](C(=O)O)[C@@H](c3ccc4c(c3)OCO4)CN2CC(=O)Nc2c(CC)cccc2CC)cc1,"cell-free assay, competition with immobilised ligand",1 µM,remaining binding,84%
O=C(Nc1cnn(-c2csc(C(=O)NC3COC3)c2)c1)Nc1c(F)cccc1Cl,"enzyme activity, inhibitor",5 µM,remaining activity,87.8%
CC(C)(C)c1nc(-c2cccc(NS(=O)(=O)c3c(F)cccc3F)c2F)c(-c2ccnc(N)n2)s1,"enzyme activity, inhibitor, radiometric",1 µM,remaining activity,78%
CN(C)C(=O)Cn1cc(-c2nc(C3(c4ccc(-c5cnc(N)nc5)cc4)CC3)no2)cn1,"cell-free assay, competition with immobilised ligand",1 µM,remaining binding,100%
O=C(Nc1ccc(F)cc1)Nc1cccc(C(=O)Nc2ccc3[nH]ncc3c2)c1,"enzyme activity, inhibitor, FRET",1 µM,inhibition,63.2%
Nc1cnc(N2CCc3cc(S(=O)(=O)Nc4c(F)cc(Cl)cc4F)cc(N4CCCC4=O)c32)nc1,"cell-free assay, competition with immobilised ligand",1 µM,remaining binding,100%
CCN(CC)c1ccc(C2=NNC(=O)CC2C)cc1[N+](=O)[O-] (stereo not drawn),"enzyme activity, inhibitor",10 µM,remaining activity,118%
Cc1ccc(C(=O)NCc2ccsc2)cc1C#Cc1cn(C(C)C)c2ncnc(N)c12,"enzyme activity, inhibitor",1 µM,activity vs control,74%
CN([C@@H]1CCc2c(CC(=O)O)c3cc(S(C)(=O)=O)ccc3n2C1)S(=O)(=O)c1ccc(F)cc1,"cell-free assay, competition with immobilised ligand",1 µM,remaining binding,100%
CC(C)(O)[C@H]1CC[C@H](Nc2ccc3ncc(-c4cccc(C(F)(F)F)c4)n3n2)CC1,"enzyme activity, inhibitor",1 µM,remaining activity,21.9%
O=C1Nc2ccc(Cl)cc2C1=Cc1cc(Cl)c(O)c(Cl)c1,cell-free assay,0.5 µM,remaining signal,87.4%
Cc1cnc(NC2CCOCC2)nc1-n1cnc(C(=O)NC(CN)c2cc(F)cc(Cl)c2)c1 (stereo not drawn),"enzyme activity, inhibitor, radiometric",1 µM,remaining activity,100%
O=C(Nc1cccc(F)c1)Nc1cccc(C(=O)Nc2ccc3[nH]ncc3c2)c1,"enzyme activity, inhibitor, FRET",1 µM,inhibition,51.3%
COc1cc(Nc2cnc(C#N)c(O[C@H](C)CN(C)C)n2)ncc1-c1cnn(C)c1,"enzyme activity, inhibitor, radiometric",10 µM,remaining activity,28%
N#CCCc1ccc2c(c1)-c1[nH]c3ccc([N+](=O)[O-])cc3c1CC(=O)N2,cell-free assay,0.5 µM,remaining signal,115%
O=C(Nc1cccc(Cl)c1)Nc1cccc(C(=O)Nc2ccc3[nH]ncc3c2)c1,"enzyme activity, inhibitor, FRET",1 µM,inhibition,47.4%
Cc1[nH]c(/C=C2\C(=O)Nc3ccc(F)cc32)c(C)c1C(=O)N[C@H]1CCN(C(=O)N(C)C)C1,"enzyme activity, inhibitor",0.1 µM,remaining activity,34%
O=C(Nc1ccc(I)cc1)Nc1cccc(C(=O)Nc2ccc3[nH]ncc3c2)c1,"enzyme activity, inhibitor, FRET",1 µM,inhibition,47.4%
Nc1ncnc2occ(-c3ccc(NC(=O)Nc4cc(C(F)(F)F)ccc4F)cc3)c12,cell-free assay,20 µM,remaining signal,0%
